Reference: paper PMC6221542 (Science Advances, 2018)

Assays:
H4K20me1 = assay: Peptide microarray, chromodomain binding to H4K20me1; design: species or system human; conditions: no dsDNA in binding buffer
Summary of the method: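 Custom array of 467 unmodified and modified peptides (synthesized, desalted, mass-spec checked), each spotted in triplicate on glass slides. Chromodomain proteins were bound to the printed array and analyzed by a previously described protocol. The CBX1 mutant chromodomain was instead screened on a commercial modified-histone peptide array.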

[1] = test system: methylated H3K9 and H3K27 peptides; assay: Peptide microarray, chromodomain binding profile; design: species or system human; conditions: cluster 3 = H3K9 peptides with different PTMs
Summary of the method: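 Array of 467 unmodified and modified peptides (desalted, mass-spectrometry checked) printed in triplicate spots on glass slides and probed with chromodomain proteins. Signal intensities converted to z scores per chromodomain using all its intensities: z = (x − mean)/SD. Hierarchical clustering grouped chromodomains into three categories and peptides into six clusters by binding preference.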

B1: MS3L1: MS3L1 chromodomain, cloned sequence 29-94 (protein, UniProt Q8N5Y2 29-94, looked up, fragment)
chain: VLYDAKIVDVIVGKDEKGRKIPEYLIHFNGWNRSWDRWAAEDHVLRDTDENRRLQRKLARKAVARL
modifications: chromodomain
For B1, the “interaction with H4K20me1 (in words)” value (H4K20me1) was “did not show interaction with this mark” and the “interaction with peptide cluster 3 (in words)” value [1] was “lacked significant interaction with cluster 3”.
